Screening data: PubChem, Broad Institute
IDH1 mut inh = inhibitors of human IDH1 R132H; O75874; IDH1 R132H reductase, diaphorase/resazurin fluorescence, 60 min; inhibition, % at 10 µM; 0.18% of 70,000 active; AID 624101; in the data active means inhibition above about 34%; inconclusive means no clear call, values can overlap the other calls; inactive means below about 11%
T cruzi growth-1 = blocks T. cruzi growth in NIH3T3 culture; T. cruzi beta-gal in NIH3T3, GalScreen luminescence, 90 h; inhibition, % at 8.34 µM; 5.9% of 77,000 active; AID 624255;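 active means mean inhibition above about 93%, with at least 55% of replicates each passing it, limit read from the data, passing the limit was not always enough; inconclusive means only one of those two conditions holds; inactive means neither condition holds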
Pf Dd2 growth = inhibitors of Plasmodium falciparum Dd2 growth; P. falciparum Dd2 growth, SYBR Green, 72 h; stronger effect = lower value; 2.3% of 94,000 active; activity change, % at 10 µM; AID 1159554; in the data active means activity change below about -80%; inconclusive means no clear call, values can overlap the other calls
KDM4C inh = blocks human GASC-1 (KDM4C) demethylase activity. Q9H3R0. GST-KDM4C 2-372, H3K9me3 peptide, LANCE TR-FRET. inhibition, % at 12.5 µM. 0.15% of 96,000 active;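 active means mean replicate inhibition above about 25%, with at least 55% of replicates also reaching it, limit read from the data, passing the limit was not always enough; inconclusive means only one of those two conditions met; inactive means neither condition met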
Target sequence (Q9H3R0 2-372 limits assumed): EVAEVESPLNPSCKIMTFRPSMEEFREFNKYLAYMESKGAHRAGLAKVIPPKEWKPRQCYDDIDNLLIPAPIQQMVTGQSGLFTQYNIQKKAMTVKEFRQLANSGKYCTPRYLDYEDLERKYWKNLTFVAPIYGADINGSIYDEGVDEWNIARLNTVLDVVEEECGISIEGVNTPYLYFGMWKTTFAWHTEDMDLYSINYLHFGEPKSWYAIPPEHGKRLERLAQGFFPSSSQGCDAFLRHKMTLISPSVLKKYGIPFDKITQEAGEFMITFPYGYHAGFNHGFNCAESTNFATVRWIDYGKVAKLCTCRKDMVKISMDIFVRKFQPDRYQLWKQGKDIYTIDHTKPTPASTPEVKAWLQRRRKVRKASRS
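reagent = H3K9me3 peptide substrate, Fe(II), 2-oxoglutarate | system = GST-tagged GASC-1 (JMJD2C) catalytic fragment, aa 2-372 | amount = enzyme final amount 10 nM | read-out = Fall in 671/618 emission ratio as inhibition | medium = HEPES buffer, pH 7.5, plus ascorbate | schedule = 30 min reaction, 60 min detection, RT | measured by = LANCE TR-FRET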
T cruzi growth-2 = blocks T. cruzi growth in NIH3T3 host cells. inhibition, % at 8.35 µM. shares compounds with T cruzi growth-1. 72% of 5,600 active. AID 651739. T. cruzi beta-gal in NIH3T3, GalScreen luminescence, 90 h;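 active means mean replicate inhibition above about 95% and at least 55% of replicates individually reaching it, limit read from the data; inconclusive means only one of the two criteria is met; inactive means neither criterion is met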
T cruzi growth-3 = blocks T. cruzi growth in NIH3T3 host cells | shares compounds with T cruzi growth-1 | T. cruzi beta-gal in NIH3T3, GalScreen luminescence, 90 h | inhibition, % at 2.09 µM | 21% of 5,600 active;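 active means mean inhibition above about 95%, with at least 55% of replicates also reaching it, limit read from the data; inconclusive means meets just one of the two conditions; inactive means meets neither condition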
3T3 cytotox = cytotoxicity in mouse NIH/3T3 fibroblasts; shares compounds with T cruzi growth-1; NIH/3T3 viability, CellTiter-Glo ATP luminescence, 90 h; 14% of 5,600 active; cytotoxicity (signal decrease), % at 8.35 µM; AID 651742;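 active means mean signal decrease across replicates above about 35% based on untreated-well scatter, with enough replicates individually passing, limit read from the data; inconclusive means no rule stated though some were filed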
3T3 cytotox 2 = NIH/3T3 (mouse) viability loss. shares compounds with T cruzi growth-1. NIH/3T3 viability, CellTiter-Glo ATP luminescence, 90 h. inhibition, % at 24.9 µM. 56% of 5,600 active;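 active means mean loss of cell viability signal at or above a set limit, and enough replicates individually reaching it; inconclusive means meets only the mean limit or only the replicate share; inactive means meets neither condition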
A number is an active result; n = inactive; u = inconclusive; x = not tested or not shown. Hits are enriched below; roughly 5.8% of the tested compounds scored in any of these assays.

SMILES | IDH1 mut inh | T cruzi growth-1 | Pf Dd2 growth | KDM4C inh | T cruzi growth-2 | T cruzi growth-3 | 3T3 cytotox | 3T3 cytotox 2
COc1ccccc1S(=O)(=O)N1CC[C@@H]2[C@@H](CO)Nc3ccc(-c4ccccc4F)cc3[C@@H]21 | x | u | n | n | 103.6 | n | n | 41.0
O=C(CC1CC1)Nc1ccc2c(c1)[C@@H]1C[C@@H](CC(=O)N3CCCCC3)O[C@H](CO)[C@@H]1O2 | n | 110 | n | n | n | n | n | n
CC(=O)N1CCCCN2[C@@H](CO)[C@H](c3ccc(-c4ccc(C)cc4)cc3)[C@@H]2C1 | x | 120.1 | n | n | n | n | u | 76.1
Cc1ccc(S(=O)(=O)N2CC[C@@H]3[C@@H](CO)Nc4ccc(-c5ccccc5F)cc4[C@@H]32)cc1 | x | 115.9 | n | n | 99.7 | 102.8 | n | n
C[C@H](CO)N1C[C@H](C)[C@H](CN(C)C(=O)C2CCCCC2)Oc2cc(C#CC3CC3)ccc2S1(=O)=O | x | u | n | n | 106 | n | n | n
CC(C)NC(=O)N(C)C[C@H]1Oc2cc(-c3ccncc3)ccc2S(=O)(=O)N([C@@H](C)CO)C[C@@H]1C | n | 110 | n | n | n | n | n | n
C[C@@H]1CCCCO[C@H](CN(C)S(=O)(=O)c2ccc(Cl)cc2)[C@H](C)CN([C@H](C)CO)C(=O)c2cc(NC(=O)c3ccncc3)ccc2O1 | x | 100.8 | n | n | 99.8 | n | 38.3 | n
COc1ccc(S(=O)(=O)N2CCCCN3[C@@H](CO)[C@H](c4ccc(C#CC(C)C)cc4)[C@@H]3C2)cc1 | x | 104 | n | n | 98 | n | 46 | 104
COc1cccc(-c2ccc([C@@H]3[C@H](C#N)N(C(=O)Cc4ccccc4)[C@H]3CO)cc2)c1 | x | u | n | n | 111 | n | n | 33
C[C@H]1CCCCO[C@@H](CN(C)C(=O)Nc2ccc(C(F)(F)F)cc2)[C@@H](C)CN([C@@H](C)CO)C(=O)c2cc(NC(=O)c3ccccc3)ccc2O1 | x | 102.0 | -84.3 | n | 108.0 | 113.1 | n | n
Cc1ccccc1S(=O)(=O)N1[C@@H](C#N)[C@H](c2ccc(C#CC3CCCC3)cc2)[C@@H]1CO | x | x | n | n | x | x | x | x
Cc1cccc(C)c1NC(=O)CN(c1ccc(Br)cc1)S(C)(=O)=O | n | x | x | x | x | x | x | x
CN1C(=O)c2cc(NC(=O)c3ccc(C(F)(F)F)cc3)ccc2OC[C@H]2O[C@H](CC(=O)NC3Cc4ccccc4C3)CC[C@H]21 | x | n | n | n | x | x | x | x
CCOC(=O)c1c(NC(=S)Nc2nc(C)cc(C)n2)sc(C)c1-c1ccccc1 | n | x | x | x | x | x | x | x
CN(C)CC#Cc1ccc([C@H]2[C@@H](CO)N3CCCCN(C(=O)Nc4ccc(F)cc4)C[C@H]23)cc1 | x | n | n | n | x | x | x | x
C[C@H]1CCCCO[C@H](CN(C)CC2CCCCC2)[C@@H](C)CN([C@@H](C)CO)C(=O)c2cc(NC(=O)Nc3ccc(F)cc3)ccc2O1 | n | 115 | -83 | n | 97 | 114 | 47 | 103
COCC(=O)N1CCCCN2[C@H](CO)[C@@H](c3ccc(C#Cc4ccc(OC)cc4)cc3)[C@@H]2C1 | x | 107.6 | n | n | u | n | n | 86.1
C[C@H]1CCCCO[C@@H](CN(C)Cc2ccccc2)[C@@H](C)CN([C@@H](C)CO)C(=O)c2cc(NC(=O)Nc3cccc4ccccc34)ccc2O1 | n | 109.3 | n | n | u | 100.2 | n | 38.2
O=C(c1ccc(F)cc1)N1CCCCN2[C@H](CO)[C@@H](c3ccc(/C=C/c4ccccc4)cc3)[C@@H]2C1 | x | n | n | n | x | x | x | x
O=C1COc2ccc(S(=O)(=O)NCCOc3ccccc3)cc2N1 | n | x | x | x | x | x | x | x
C[C@H]1CCCCO[C@H](CN(C)S(=O)(=O)c2cccs2)[C@@H](C)CN([C@@H](C)CO)C(=O)c2cc(NS(=O)(=O)c3ccc(Cl)cc3)ccc2O1 | x | 102.8 | n | n | 106.2 | n | n | n
C[C@@H]1CCCCO[C@H](CN(C)Cc2ccc(C(F)(F)F)cc2)[C@@H](C)CN([C@H](C)CO)C(=O)c2cc(NC(=O)Nc3ccc(F)cc3)ccc2O1 | x | n | n | n | x | x | x | x
C[C@H](CO)N1C[C@H](C)[C@H](CN(C)S(=O)(=O)c2ccccc2F)Oc2cc(C#Cc3cccc(F)c3)ccc2S1(=O)=O | n | 109 | n | n | 103 | n | n | n
C/C=C/c1ccc2c(c1)O[C@H](CN(C)Cc1ccc(F)cc1)[C@@H](C)CN([C@H](C)CO)S2(=O)=O | n | 104 | n | n | u | n | u | 106
C[C@H](CO)N1C[C@H](C)[C@@H](CN(C)C)Oc2cc(C#CC3CCCCC3)ccc2S1(=O)=O | n | n | n | n | x | x | x | x
SMILES | IDH1 mut inh | T cruzi growth-1 | Pf Dd2 growth | KDM4C inh | T cruzi growth-2 | T cruzi growth-3 | 3T3 cytotox | 3T3 cytotox 2
C[C@@H]1CN([C@@H](C)CO)C(=O)c2cc(NC(=O)Cc3ccccc3)ccc2O[C@@H]1CN(C)Cc1ccc(-c2ccccc2)cc1 | x | u | n | n | 110.8 | n | n | 94.6
C[C@@H]1CN([C@@H](C)CO)S(=O)(=O)c2ccc(C#CC3CC3)cc2O[C@H]1CN(C)CC1CCOCC1 | n | 109 | n | n | n | n | 65 | 89
COc1ccc(C)cc1NC(=O)CSc1nc(C)cc(-c2ccccc2)n1 | n | x | x | x | x | x | x | x
O=C(CSc1ncn(-c2ccccc2)n1)Nc1ccccc1Br | n | x | x | x | x | x | x | x
C[C@@H]1CN([C@H](C)CO)S(=O)(=O)c2ccc(-c3ccncc3)cc2O[C@H]1CN(C)C(=O)c1ccc2c(c1)OCO2 | n | 105.3 | n | n | 101.4 | n | n | 43.8
Cc1ccc(-n2c(C)nnc2SCC(=O)Nc2ccc(Br)c(C)c2)cc1C | n | x | x | x | x | x | x | x
C[C@H]1CN([C@@H](C)CO)C(=O)c2cc(/C=C/c3ccccc3)cnc2O[C@H]1CN(C)Cc1ccccc1F | n | 116 | n | n | 104 | n | n | 41
COc1ccc(C(=O)CCC(=O)Nc2ccc(C(=O)O)cc2)c(OC)c1 | n | x | x | x | x | x | x | x
C[C@H]1CN([C@@H](C)CO)C(=O)c2cccc(NC(=O)c3nc4ccccc4s3)c2O[C@H]1CN(C)Cc1ccc(-c2ccccc2)cc1 | n | 102 | n | n | 102 | n | n | n
C[C@H]1CN([C@@H](C)CO)C(=O)c2cccc(NC(=O)c3cnccn3)c2O[C@H]1CN(C)Cc1ccc(C(=O)Nc2ccccc2N)cc1 | x | x | n | n | x | x | x | x
C[C@H]1CN([C@@H](C)CO)C(=O)c2cccc(NC(=O)Nc3ccc(C(F)(F)F)cc3)c2O[C@@H]1CN(C)Cc1ccc2c(c1)OCO2 | x | n | n | x | x | x | x | x
Cc1noc(C)c1S(=O)(=O)N(C)C[C@@H]1OCCCC[C@@H](C)Oc2ccc(NC(=O)Nc3ccc(F)cc3)cc2C(=O)N([C@H](C)CO)C[C@H]1C | n | n | n | n | x | x | x | x
CN(C)CC#Cc1ccc([C@H]2[C@@H](CO)N3CCCCN(C(=O)Nc4cc(F)ccc4F)C[C@H]23)cc1 | x | 109.0 | n | n | 95.5 | n | n | 100.6
